Converted amounts (≈) assume the structure as drawn. The source made the active and inactive calls. No cut-off for these calls is given here.
What was measured:
Staphylococcus aureus [1] = experiment: Antibacterial activity against Staphylococcus aureus assessed as reduction in microbial growth by two fold microdilution method; format: functional
Method in brief: (§1)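 MIC determined by the standard two-fold broth micro-dilution assay, with norfloxacin and ciprofloxacin as reference agents.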

Staphylococcus aureus [2] = experiment: Antibacterial activity against methicillin-resistant Staphylococcus aureus assessed as reduction in bacterial growth at 50 to 300 ug/ml measured after 14 passages; format: functional, organism-based; details: dose 50-300 µg/ml
Staphylococcus aureus [3] = experiment: Antibacterial activity against methicillin-resistant Staphylococcus aureus assessed as reduction in microbial growth by two fold microdilution method; format: functional; method in brief: as §1
Pseudomonas aeruginosa [4] = experiment: Antibacterial activity against Pseudomonas aeruginosa assessed as reduction in microbial growth by two fold microdilution method; format: functional
Acinetobacter baumannii = experiment: Antibacterial activity against Acinetobacter baumannii assessed as reduction in microbial growth by two fold microdilution method; format: functional
Pseudomonas aeruginosa [5] = experiment: Antibacterial activity against Pseudomonas aeruginosa ATCC 27853 assessed as reduction in microbial growth by two fold microdilution method; format: functional
Klebsiella pneumoniae [6] = experiment: Antibacterial activity against Klebsiella pneumonia assessed as reduction in microbial growth by two fold microdilution method; format: functional
Staphylococcus aureus [7] = experiment: Antibacterial activity against Staphylococcus aureus ATCC 29213 assessed as reduction in microbial growth by two fold microdilution method; format: functional
Escherichia coli [8] = experiment: Antibacterial activity against Escherichia coli assessed as reduction in microbial growth by two fold microdilution method; format: functional
Escherichia coli [9] = experiment: Antibacterial activity against Escherichia coli ATCC 25922 assessed as reduction in microbial growth by two fold microdilution method; format: functional
Staphylococcus aureus [10] = experiment: Antibacterial activity against Staphylococcus aureus ATCC 25923 assessed as reduction in microbial growth by two fold microdilution method; format: functional
Enterococcus faecalis = experiment: Antibacterial activity against Enterococcus faecalis assessed as reduction in microbial growth by two fold microdilution method; format: functional
Staphylococcus aureus [11] = experiment: Potency index, ratio of norfloxacin MIC to test compound MIC for antibacterial activity against methicillin-resistant Staphylococcus aureus assessed as reduction in microbial growth by two fold microdilution method; format: functional
Staphylococcus aureus [12] = experiment: Potency index, ratio of norfloxacin MIC to test compound MIC for antibacterial activity against Staphylococcus aureus ATCC 29213 assessed as reduction in microbial growth by two fold microdilution method; format: functional
Klebsiella pneumoniae [13] = experiment: Antibacterial activity against Klebsiella pneumonia in presence of (E)-1-cyclopropyl-6-fluoro-7-(4-(2-((2-methoxy-2-oxoethoxy)imino)-2-(thiazol-2-yl)ethyl)piperazin-1-yl)-4-oxo-1,4-dihydroquinoline-3-carboxylic acid (reference value: 2 ug/ml)
Staphylococcus aureus [14] = experiment: microbe, parasite or virus in culture
Staphylococcus aureus [15] = experiment: microbe, parasite or virus in culture; details: ATCC 25923

SMILES	MIC (Staphylococcus aureus [1])	Activity (Staphylococcus aureus [2])	MIC (Staphylococcus aureus [3])	MIC (Pseudomonas aeruginosa [4])	MIC (Acinetobacter baumannii)	MIC (Pseudomonas aeruginosa [5])	MIC (Klebsiella pneumoniae [6])	MIC (Staphylococcus aureus [7])	MIC (Escherichia coli [8])	MIC (Escherichia coli [9])	MIC (Staphylococcus aureus [10])	MIC (Enterococcus faecalis)	Ratio (Staphylococcus aureus [11])	Ratio (Staphylococcus aureus [12])	MIC (Klebsiella pneumoniae [13])	MIC (Staphylococcus aureus [14])	MIC (Staphylococcus aureus [15])
CO/N=C(\CN1CCN(c2cc3c(cc2F)c(=O)c(C(=O)O)cn3C2CC2)CC1)c1nccs1	0.25 mg/L	inactive	0.25 mg/L	0.25 mg/L	1 mg/L	2 mg/L	256 mg/L	0.25 mg/L	0.25 mg/L	256 mg/L	0.25 mg/L	0.25 mg/L					
C=CCO/N=C(\CN1CCN(c2cc3c(cc2F)c(=O)c(C(=O)O)cn3C2CC2)CC1)c1nccs1	0.25 mg/L		0.25 mg/L	0.25 mg/L	0.25 mg/L	0.25 mg/L	0.25 mg/L	32 mg/L	1 mg/L	0.5 mg/L	0.25 mg/L	0.25 mg/L					
C=CCO/N=C(\CN1CCN(c2cc3c(cc2F)c(=O)c(C(=O)O)cn3CC)CC1)c1nccs1	0.25 mg/L	inactive	0.25 mg/L	0.25 mg/L	0.25 mg/L	4 mg/L	256 mg/L	2 mg/L	0.25 mg/L	0.5 mg/L	0.5 mg/L	1 mg/L	64				
CCO/N=C(\CN1CCN(c2cc3c(cc2F)c(=O)c(C(=O)O)cn3C2CC2)CC1)c1nccs1	0.25 mg/L		0.25 mg/L	0.25 mg/L	1 mg/L	0.25 mg/L	0.25 mg/L	4 mg/L	2 mg/L	32 mg/L	0.5 mg/L	0.25 mg/L					
CO/N=C(\CN1CCN(c2c(F)cc3c(=O)c(C(=O)O)cn(C4CC4)c3c2Cl)CC1)c1nccs1	0.25 mg/L	inactive	0.25 mg/L	1 mg/L	0.25 mg/L	0.25 mg/L	0.25 mg/L	0.25 mg/L	0.25 mg/L	0.25 mg/L	0.5 mg/L	0.25 mg/L					
CCn1cc(C(=O)O)c(=O)c2cc(F)c(N3CCN(C/C(=N\OC(C)(C)C)c4nccs4)CC3)cc21	0.25 mg/L		0.25 mg/L	2 mg/L	16 mg/L	1 mg/L	1 mg/L	16 mg/L	1 mg/L	1 mg/L	1 mg/L	0.25 mg/L	64				
O=C(CN1CCN(c2cc3c(cc2F)c(=O)c(C(=O)O)cn3C2CC2)CC1)c1nccs1	1 mg/L		16 mg/L	1 mg/L	2 mg/L	1 mg/L	16 mg/L	2 mg/L	4 mg/L	4 mg/L	4 mg/L	8 mg/L					
COC(=O)CO/N=C(\CN1CCN(c2c(F)cc3c(=O)c(C(=O)O)cn(C4CC4)c3c2Cl)CC1)c1nccs1	0.25 mg/L		0.25 mg/L	0.25 mg/L	4 mg/L	0.25 mg/L	256 mg/L	0.25 mg/L	4 mg/L	0.5 mg/L	0.25 mg/L	0.25 mg/L					
CCn1cc(C(=O)O)c(=O)c2cc(F)c(N3CCN(C/C(=N\OCC(=O)OC)c4nccs4)CC3)cc21	4 mg/L		0.25 mg/L	0.25 mg/L	1 mg/L	0.25 mg/L	256 mg/L	2 mg/L	32 mg/L	0.25 mg/L	0.25 mg/L	0.25 mg/L	64				
C=CCO/N=C(\CN1CCN(c2c(F)cc3c(=O)c(C(=O)O)cn(C4CC4)c3c2Cl)CC1)c1nccs1	0.25 mg/L		0.25 mg/L	0.25 mg/L	0.25 mg/L	0.25 mg/L	256 mg/L	0.5 mg/L	0.25 mg/L	0.5 mg/L	0.25 mg/L	0.25 mg/L					
CCn1cc(C(=O)O)c(=O)c2cc(F)c(N3CCNCC3)cc21 [NORFLOXACIN]	4 mg/L		16 mg/L	2 mg/L	2 mg/L	8 mg/L	4 mg/L	2 mg/L	16 mg/L	16 mg/L	2 mg/L	4 mg/L					
CCn1cc(C(=O)O)c(=O)c2cc(F)c(N3CCN(CC(=O)c4nccs4)CC3)cc21	4 mg/L		4 mg/L	4 mg/L	16 mg/L	2 mg/L	32 mg/L	1 mg/L	32 mg/L	64 mg/L	2 mg/L	2 mg/L	4	16			
CCn1cc(C(=O)O)c(=O)c2cc(F)c(N3CCN(C/C(=N\OC)c4nccs4)CC3)cc21	2 mg/L	inactive	0.25 mg/L	0.25 mg/L	0.25 mg/L	8 mg/L	256 mg/L	0.25 mg/L	0.25 mg/L	256 mg/L	0.5 mg/L	4 mg/L	64				
O=C(O)c1cn(C2CC2)c2c(Cl)c(N3CCN(C/C(=N\OCc4ccccc4)c4nccs4)CC3)c(F)cc2c1=O	2 mg/L		0.25 mg/L	1 mg/L	0.25 mg/L	0.25 mg/L	0.25 mg/L	2 mg/L	0.25 mg/L	0.25 mg/L	1 mg/L	0.25 mg/L					
CC(C)(C)O/N=C(\CN1CCN(c2c(F)cc3c(=O)c(C(=O)O)cn(C4CC4)c3c2Cl)CC1)c1nccs1	0.25 mg/L	inactive	0.25 mg/L	0.25 mg/L	0.25 mg/L	0.25 mg/L	256 mg/L	0.25 mg/L	4 mg/L	0.25 mg/L	0.5 mg/L	0.25 mg/L					
CCn1cc(C(=O)O)c(=O)c2cc(F)c(N3CCN(C/C(=N\OCc4ccccc4)c4nccs4)CC3)cc21	4 mg/L		0.25 mg/L	0.5 mg/L	1 mg/L	1 mg/L	128 mg/L	256 mg/L	0.5 mg/L	64 mg/L	0.25 mg/L	0.25 mg/L	64				
CCO/N=C(\CN1CCN(c2c(F)cc3c(=O)c(C(=O)O)cn(C4CC4)c3c2Cl)CC1)c1nccs1	0.25 mg/L	inactive	0.25 mg/L	0.25 mg/L	0.25 mg/L	0.25 mg/L	256 mg/L	0.25 mg/L	0.25 mg/L	256 mg/L	0.5 mg/L	0.25 mg/L					
CC(C)(C)O/N=C(\CN1CCN(c2cc3c(cc2F)c(=O)c(C(=O)O)cn3C2CC2)CC1)c1nccs1	4 mg/L		4 mg/L	0.25 mg/L	4 mg/L	0.25 mg/L	64 mg/L	4 mg/L	128 mg/L	1 mg/L	1 mg/L	2 mg/L					
CCO/N=C(\CN1CCN(c2cc3c(cc2F)c(=O)c(C(=O)O)cn3CC)CC1)c1nccs1	8 mg/L		0.25 mg/L	0.25 mg/L	2 mg/L	8 mg/L	256 mg/L	4 mg/L	0.25 mg/L	256 mg/L	0.5 mg/L	16 mg/L	64				
O=C(O)c1cn(C2CC2)c2cc(N3CCN(C/C(=N\OCc4ccccc4)c4nccs4)CC3)c(F)cc2c1=O	0.25 mg/L		0.25 mg/L	0.25 mg/L	8 mg/L	1 mg/L	256 mg/L	0.5 mg/L	0.25 mg/L	256 mg/L	1 mg/L	2 mg/L					
O=C(O)c1cn(C2CC2)c2cc(N3CCNCC3)c(F)cc2c1=O [CIPROFLOXACIN]	2 mg/L		8 mg/L			1 mg/L	2 mg/L	0.5 mg/L			2 mg/L	2 mg/L			0.125 mg/L	2 mg/L (≈ 6.04 µM)	1 mg/L (≈ 3.02 µM)

Source: ChEMBL document CHEMBL4813987, “Membrane active 7-thiazoxime quinolones as novel DNA binding agents to decrease the genes expression and exert potent anti-methicillin-resistant Staphylococcus aureus activity” (Eur J Med Chem, 2021)
